DAT uptake mod = changed hDAT dopamine uptake under cocaine IC80, either direction, primary screen, cocaine antagonist project, cell-based, LLC-PK1 hDAT, [14C]-dopamine uptake, MLSMR; B-score at 10 µM; hit rate 1.3% among 110,000; AID 449768, 2010; Sodium-dependent dopamine transporter (Homo sapiens), Q01959; LLC-PK1 hDAT cells, [14C]-dopamine uptake with cocaine IC80; actives deviate in either direction;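 active means Z score or B-score, a plate-position-corrected score, falls beyond the plate's 99.7% confidence bounds, in either direction; inactive means both scores lie inside the 99.7% bounds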;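 further: scored against the spread of the other compound wells on the same plate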
HIV Rev-RRE inh = HIV-1 Rev-RRE binding inhibitors, primary screen, biochemical, FRET, protein-RNA interaction | inhibition, % at 8 µM | P05866 | Rev peptide-RRE RNA binding | hit rate 0.79% among 97,000;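 active means inhibition above the screen-wide mean plus 3 SD, cut at about 35% in these data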;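 further: 0% = median DMSO wells and 100% = median Neomycin B control wells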
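Probe or stimulus: fluorescein-Rev peptide as binding partner; assay system: Cy5-tagged RRE RNA duplex with fluorescein-tagged Rev peptide; timing: 5 min compound–RNA preincubation, then 15 min with peptide, 25 °C; medium: HEPES pH 7.5 buffer with KCl, MgCl2, NaCl and EDTA; signal: fluorescein-to-Cy5 FRET, 480 nm excitation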
EphB4 antag = EphB4-ephrin-B2 interaction antagonists, primary screen, biochemical, TNYL-RAW peptide probe, fluorescence polarization | EphB4 LBD / TNYL-RAW-Alexa532 peptide | inhibition, % at 7 µM | hit rate 0.15% among 97,000;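 active means inhibition above the screen-wide mean inhibition plus 3 SD, cut at about 15% in these data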;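 further: 0% = DMSO wells and 100% = excess unlabeled TNYL-RAW peptide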
Plk1 PBD FP = Plk1 polo box domain binding inhibitors, primary screen, biochemical, fluorescence polarization. Plk1 PBD phosphopeptide binding. hit rate 0.13% among 97,000. inhibition, %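 (tested at about 20 µM)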. AID 693, 2007. Serine/threonine-protein kinase PLK1 (Homo sapiens), P53350; in the data active means inhibition above about 34%, passing the limit was not always enough
PLK1 kinase inh = human PLK1 kinase inhibitors, primary screen, biochemical, TR-FRET; recombinant PLK1 kinase, TR-FRET peptide phosphorylation; Serine/threonine-protein kinase PLK1 (Homo sapiens), P53350; inhibition, % at 10 µM; hit rate 0.53% among 97,000;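 active means inhibition of 50% or more in the single-concentration screen; inactive means inhibition below 50%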;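 further: 0% = DMSO max control and 100% = H-89 dihydrochloride min control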
FAK inh = FAK kinase inhibitors, primary screen, biochemical | hit rate 0.84% among 97,000 | Focal adhesion kinase 1 (Homo sapiens), Q05397 | biochemical FAK kinase activity assay | inhibition, %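 (tested at 7 µM)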; in the data active means inhibition above about 19%;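 further: 0% = DMSO and 100% = reference compound high control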
Target sequence (Q05397 whole entry, looked up): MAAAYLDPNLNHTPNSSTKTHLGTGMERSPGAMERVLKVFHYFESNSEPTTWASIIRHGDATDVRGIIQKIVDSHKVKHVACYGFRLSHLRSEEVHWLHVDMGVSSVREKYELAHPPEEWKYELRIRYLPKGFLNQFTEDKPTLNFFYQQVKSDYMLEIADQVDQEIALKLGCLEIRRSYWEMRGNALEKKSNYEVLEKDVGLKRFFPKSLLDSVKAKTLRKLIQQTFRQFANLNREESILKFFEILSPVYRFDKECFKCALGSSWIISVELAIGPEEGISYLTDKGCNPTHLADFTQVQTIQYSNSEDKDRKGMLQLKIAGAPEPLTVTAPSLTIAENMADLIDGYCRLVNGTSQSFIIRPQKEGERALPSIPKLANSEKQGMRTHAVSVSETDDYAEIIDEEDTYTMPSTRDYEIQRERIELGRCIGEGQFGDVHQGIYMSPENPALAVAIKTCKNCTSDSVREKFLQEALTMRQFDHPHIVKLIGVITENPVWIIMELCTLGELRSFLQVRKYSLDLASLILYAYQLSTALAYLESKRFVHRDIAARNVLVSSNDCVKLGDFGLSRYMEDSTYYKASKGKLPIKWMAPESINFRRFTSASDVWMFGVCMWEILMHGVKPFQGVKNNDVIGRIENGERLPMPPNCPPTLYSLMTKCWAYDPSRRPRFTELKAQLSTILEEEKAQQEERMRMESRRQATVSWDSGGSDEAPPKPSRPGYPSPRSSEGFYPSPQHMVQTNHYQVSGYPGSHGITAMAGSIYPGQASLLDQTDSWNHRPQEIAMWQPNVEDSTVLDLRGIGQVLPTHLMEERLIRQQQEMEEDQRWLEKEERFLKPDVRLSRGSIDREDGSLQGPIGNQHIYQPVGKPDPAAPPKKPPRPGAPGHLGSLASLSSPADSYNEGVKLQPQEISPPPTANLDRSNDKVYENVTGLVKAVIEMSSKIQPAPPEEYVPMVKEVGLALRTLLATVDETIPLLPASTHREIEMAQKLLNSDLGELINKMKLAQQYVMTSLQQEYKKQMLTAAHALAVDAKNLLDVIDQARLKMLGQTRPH
* marks the source's active call; other numbers are inactive results; nt = no result given; [ ] = dose if it differs, or a comment. Only some compounds are listed: those with a hit (about 3.2% of all), similar ones and a draw of the others.

SMILES	DAT uptake mod	HIV Rev-RRE inh	EphB4 antag	Plk1 PBD FP	PLK1 kinase inh	FAK inh
COCC(=O)Nc1nc2n(n1)C(c1ccc(Cl)cc1)CC(c1ccc(OC)cc1)N2 (stereo unspecified)	-0.034	36*	-1	-9	-7	-2
CCOC(=O)c1c(-c2ccco2)csc1N	2.1*	10	3	21	-7	1
COc1ccccc1NC(=O)N(Cc1ccco1)Cc1cc2ccc(C)c(C)c2[nH]c1=O	2.6*	3	-12	-10	-15	-1
CCCCN(CC)Cc1ccc(CNC(=O)Nc2ccccc2)o1	-2.5*	5	0	-3	-3	0
CNC(=S)Nc1ccc(Nc2ccccc2)cc1	1.2	4	-9	-20	-15	1
CCOc1ccc(NC(=O)C2CCN(C(=O)NC3CCCCC3)CC2)cc1	-1.3	2	-3	-7	52*	-2
CN1C(=O)c2cccc(NCCCCCCN3C(=O)c4ccccc4C3=O)c2C1=O	0.054	30	-3	-2	-48	0
CCOC(=O)c1cnc(Nc2nc3ccccc3o2)nc1CN1CCN(C)CC1	nt	20	16*	1	-9	5
CCCCN(C)C(=O)C1CCC(=O)N(c2cc(OC)c(OC)c(OC)c2)C1c1ccc(OC)cc1 (stereo unspecified)	-8.4*	3	0	7	-6	-3
CCc1nnc(NC(=O)CSc2nnc(-c3c[nH]c4ccccc34)n2CCOC)s1	0.51	4	-3	21	-9	1
CCOC(=O)c1c(C)[nH]c(C(=O)CN2CCOCC2)c1C	-1.5	nt	nt	nt	nt	nt
C=CCOC(=O)C1=C[C@@H](c2ccc(C(F)(F)F)cc2)[C@H](CCCO)[C@@H](OCC)O1	-0.86	nt	nt	nt	nt	nt
CSc1nsc(/C=C/Nc2cccc(Cl)c2)c1C#N	-0.11	32	0	-20	0	1
CCOC(=O)Cn1c(CN(C)Cc2ccccc2)nc2c1c(=O)n(C)c(=O)n2C	-0.0011	7	2	-2	-12	53*
N=c1n(CCN2CCCCC2)c2ccccc2n1CC(O)c1ccc(Cl)c(Cl)c1 (stereo unspecified)	-0.11	5	-4	-13	63*	-1
C=C1CCN(c2ccc(C(=O)NCCC)cc2[N+](=O)[O-])CC1	0.24	nt	nt	nt	nt	nt
CC(=O)Nc1cccc(C(=O)OCc2ccc(C(=O)Oc3ccc(Cl)cc3)cc2)c1	0.088	1	7	-22	31	6
O=C(O)CC1C(=O)NCCN1Cc1ccc(F)c(F)c1 (stereo unspecified)	0.042	3	-3	-14	65*	0
O=C(/C=C/c1ccccc1Cl)NCCN1CCOCC1	0.45	3	4	8	-12	-3
C=CCC1CCCC(=O)N2CC[C@H](O)C12 (stereo partly specified)	-0.074	nt	nt	nt	nt	nt
O=C(N/N=C/c1ccc([N+](=O)[O-])s1)c1cccc(Br)c1	0.4	-9	-4	24	-19	21*
CCOC(=O)N1CCN(C(=O)CS(=O)Cc2nc(-c3ccc(C)cc3)oc2C)CC1 (stereo unspecified)	1.1	6	-2	4	-13	2
Cc1nc(N)sc1-c1csc(Nc2ccc(Cl)cn2)n1	4.5*	15	2	-17	-11	4
CN(C1CCCCC1)S(=O)(=O)c1ccc2c(c1)c(=O)c(C(=O)NCCCN1CCCC1)cn2C	-0.71	10	-1	-21	59*	5
CC(=O)c1c(C)[nH]c(C(=O)OCC(=O)N2CCc3ccccc32)c1C	-2.6*	-4	-10	-14	-16	0
Cn1c(CN2CCCC2)nc2cc(NS(=O)(=O)c3ccccc3)ccc21	0.74	4	-3	6	-2	0
Cc1oc(-c2ccccc2F)nc1CS(=O)(=O)CC(=O)NCCCc1ccccc1	-0.52	nt	nt	nt	nt	nt

Bioassay records as filed in PubChem BioAssay.
